An excerpt weighted towards active compounds, which were near 9.8% of everything screened.
Rad51 HR inh = blocks human Rad51 in homologous recombination. Q06609. hRad51 DNA strand exchange, fluorescence dequenching. inhibition, % at 10 µM. 200,000 tested, 0.085% active;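 active = inhibition above 40% at the single screening dose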
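material = hRad51 filaments on single-stranded DNA | reagent = Donor/quencher-labelled 47-bp dsDNA substrate | compound = 10 µM final, single point | schedule = strand-exchange reaction 15 min at room temperature | measured by = fluorescein emission 520 nm, excitation 485 nm | read-out basis = % inhibition versus plate control and blank means | benchmarks = plate controls and plate blanks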
PMI activator = activators of human phosphomannose isomerase; P34949; purified human PMI, coupled resazurin fluorescence, 20 min; hits give high values; 1 = vehicle control, 0 substrate-free wells; activation factor at 20 µM; 190,000 tested, 0.005% active;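 active = activation factor of 2 or more at 20 µM, relative to plate controls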
Target sequence (P34949 whole entry, looked up): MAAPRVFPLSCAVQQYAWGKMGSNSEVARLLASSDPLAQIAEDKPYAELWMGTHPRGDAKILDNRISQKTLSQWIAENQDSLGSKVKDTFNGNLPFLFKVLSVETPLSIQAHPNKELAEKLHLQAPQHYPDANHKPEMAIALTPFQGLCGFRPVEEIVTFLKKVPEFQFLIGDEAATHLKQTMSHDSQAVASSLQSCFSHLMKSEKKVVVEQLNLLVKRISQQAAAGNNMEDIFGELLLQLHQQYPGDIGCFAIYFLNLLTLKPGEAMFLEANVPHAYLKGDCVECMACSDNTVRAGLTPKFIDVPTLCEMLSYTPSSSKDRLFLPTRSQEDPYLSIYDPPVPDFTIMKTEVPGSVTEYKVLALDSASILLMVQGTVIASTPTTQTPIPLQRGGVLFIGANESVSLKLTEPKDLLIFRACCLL
Lmaj promast = inhibitors of Leishmania major promastigote growth; inhibition, % at 10 µM; 200,000 tested, 9% active; Leishmania major promastigotes, resazurin fluorescence viability; in the data active = inhibition above about 50%;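 note: promastigotes grown with compound for 44 hours at 28 °C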
PMI act satM6P = increases human PMI activity with near-saturating mannose 6-phosphate. 190,000 tested, 0.34% active. activation factor at 20 µM. AID 1216. coupled PMI enzyme assay, resazurin fluorescence, 20 min; hits give high values; 1 = untreated enzyme, 0 = substrate-free blank;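 active = activation factor of 2 or more at 20 µM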
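Material: human phosphomannose isomerase with PGI, G6PDH, diaphorase coupling enzymes / Reagent: Man-6-P substrate 1.0 mM / Dosing: single compound dose of 20 µM, 1% DMSO final / Incubation: enzyme reaction with compound 20 min at room temperature / Signal: resorufin fluorescence (Ex 544/Em 590 nm) from resazurin via diaphorase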
Calpain2 inh = calpain II (pig) inhibition. AID 1236. inhibition, % at 16 µM. purified calpain II, fluorogenic peptide substrate, 30 min. 220,000 tested, 0.37% active;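 active = inhibition above about 50%, limit read from the data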
WT yeast gro inh = growth inhibition of WT yeast, mitochondrial fusion screen; mitochondrial fusion phenotypic screen, WT strain; 190,000 tested, 2.1% active; inhibition, % at 10 µM; in the data active = inhibition above about 58%; tested in S. cerevisiae
Of the large screens only hits and unclear results are named; the others gave an inactive call.

CCc1ccc2nc3sc(C(=O)O)cc3cc2c1	none
O=C(NC1=NCCS1)c1ccccc1OCc1ccccc1Cl	none
CCOC(=O)C(=Cc1ccc(F)cc1)C(=O)OCC	none
O=C(c1ccc2c3c(cccc13)CC2)C1CCCN(Cc2ccc(OCCO)cc2)C1 (stereo not drawn)	Lmaj promast 88
Cc1ccc(NC(=S)N(Cc2cccc(Br)c2)CC2CCC(C(=O)O)CC2)cc1Cl (stereo not drawn)	WT yeast gro inh 64
C=CCNC(=O)COC(=O)c1cccnc1Nc1ccccc1F	none
COc1cc2c(cc1Cl)/C(=C\CCN(C)C)c1ccccc1S2	Lmaj promast 100
COc1ccc(-c2nn(-c3ccccc3)cc2/C=N/NC(=O)c2cccc(S(=O)(=O)Nc3ccccc3OC)c2)cc1	Lmaj promast 52 (no result: Rad51 HR inh)
COC(=O)COc1ccc(/C=N/NC(=O)c2ccc(N(Cc3ccccc3)S(C)(=O)=O)cc2)cc1	Lmaj promast 58
Fc1ccc(N/N=C/c2ccc(N3CCOCC3)cc2)c(F)c1	PMI act satM6P 2.2
Cc1ccc(/C=C/C(=O)c2c(C)cc(C)[nH]c2=O)cc1	Lmaj promast 61
COc1ccc(NC(=O)CCC(=O)N/N=C/c2ccc([N+](=O)[O-])s2)cc1	Lmaj promast 100
Cc1nc(Cl)nc(N(C)c2ccccc2)c1[N+](=O)[O-]	none (no result: PMI activator, Lmaj promast, PMI act satM6P, WT yeast gro inh)
COc1ccc(CC2(CO)CCN(Cc3ccc4c(c3)CCO4)CC2)cc1	Lmaj promast 79.0 (no result: Rad51 HR inh)
O=C(CCCl)N(Cc1nc2ccccc2c(=O)[nH]1)Cc1cccs1	none
O=C(CCCC(=O)NNC(=O)Nc1ccccc1)NNC(=O)Nc1ccccc1	none
CCC(C)NCCOCCOc1ccc(C)cc1OC (stereo not drawn)	none
CC1SC(=Nc2ccccc2)N(S(=O)(=O)c2ccccc2)C1=O (stereo not drawn)	none (no result: Rad51 HR inh)
O=C(O)c1ccccc1-c1ccccc1C(=O)Nc1cccc(O)c1	none
Clc1cccc(Cl)c1CO/N=C/c1c(-c2ccccc2)nc2n1CCS2	none
O=C1NC(Cc2c[nH]c3ccccc23)C(=O)N1Cc1ccc(CN2C(=O)NC(Cc3c[nH]c4ccccc34)C2=O)cc1 (stereo not drawn)	none
COc1ccccc1C(=O)Nc1nc2cc3c(cc2s1)OCCO3	Lmaj promast 75
O=C(C1CCCN(Cc2ccccc2)C1)N1CCc2ccccc2C1 (stereo not drawn)	Lmaj promast 96.4
Cc1cc(C)c2nc(-c3ccccn3)cc(C(=O)n3cccn3)c2c1	none
Cc1ccc(S(=O)(=O)N(CCC(=O)Nc2ccc(OC(F)(F)F)cc2)c2ccccc2)cc1	Lmaj promast 95
N#Cc1ccccc1NC(=O)C1SC(=Nc2ccccc2)C(C(=O)Nc2ccc(Cl)cc2)=C1N (stereo not drawn)	PMI act satM6P 2.3
COc1ccc(NS(=O)(=O)c2ccc(S(=O)(=O)N3CCOCC3)cc2)cc1	none (no result: Rad51 HR inh)
COC(=O)c1cc(=O)n(Cc2ccc3c(c2)OCO3)c(=Nc2ccc(F)cc2)s1	Lmaj promast 87.0
CCOC(=O)C1CN(S(=O)(=O)c2ccccc2)C1	none
Cc1cc(C(=O)CSc2nc(N)cc(N)n2)c(C)n1-c1cccc(C(F)(F)F)c1	Lmaj promast 82
Cc1ccc(CN2CCN(/N=C/c3ccc(Cl)c([N+](=O)[O-])c3)CC2)cc1	Lmaj promast 94.8, WT yeast gro inh 63.8
O=C1CCCC2=C1C(O)(C(F)(F)F)C(=O)N2Cc1ccccc1 (stereo not drawn)	Lmaj promast 61
CN1/C(=C\C(=O)CN2C(=O)NC3(CCCCCC3)C2=O)C(C)(C)c2ccccc21	Lmaj promast 96
C=CCNC(=O)NC(=O)COC(=O)c1nc2nccc(C)n2n1	none
COc1ccc(-n2nccc2-c2nn(-c3cccc(OC)c3)c(=O)n(C)c2=O)cc1	none
COc1ccc(-c2nn(-c3ccccc3)cc2C(=O)N2c3ccc(C)cc3C3CN(C)CCC32)cc1 (stereo not drawn)	Lmaj promast 59
COc1ccc(NC(=O)c2nn(C34CC5CC(CC(C5)C3)C4)cc2[N+](=O)[O-])cc1	Lmaj promast 96
O=C(NC(=S)NCCN1CCOCC1)c1ccccc1Br	none
COc1ccc(NC(=O)C2CC(=O)N/C(=N/N=C/c3ccco3)S2)cc1 (stereo not drawn)	none (no result: PMI activator, Lmaj promast, PMI act satM6P, WT yeast gro inh)
O=C(CCNS(=O)(=O)c1cccc2nsnc12)NCc1ccccc1Cl	none
Cc1ccc2sc(NNC(=O)c3cc(-c4cccs4)nc4ccccc34)nc2c1C	none (no result: Rad51 HR inh)
COc1ccc(C)cc1NC(=O)COC(=O)c1ccc(OCc2ccc(Cl)cc2Cl)c(OC)c1	none
CC12CC3CC(C)(C1)CC(NCc1ccncc1)(C3)C2	Lmaj promast 82.5
CCOC(=O)c1ccc(NC(=O)CSC(=S)N2CCOCC2)cc1	Lmaj promast 97
Clc1ccc2nc(C3CCN(Cc4ccccc4)CC3)[nH]c2c1	Lmaj promast 88
O=S1(=O)N=C(N(CCO)/N=C/C=C/c2ccccc2)c2ccccc21	Lmaj promast 53
Cc1ccc(C)c(NC(=S)N(CCc2nc3cc(C)c(C)cc3[nH]2)Cc2cccnc2)c1	none
CCOC(=O)c1sc2ncn(/N=C/c3ccc(O)cc3)c(=O)c2c1C	Lmaj promast 94
O=C1C=C(NNC(=O)c2cccnc2)CC(c2ccco2)C1 (stereo not drawn)	none
Cc1cccc(C(=O)Oc2ccc(/C=N/NC(=O)Cc3ccc([N+](=O)[O-])cc3)cc2)c1	Lmaj promast 50
COc1cc(/C=N/NC(=O)COc2c(C)cc([N+](=O)[O-])cc2C)ccc1OC(=O)c1ccccc1Br	Lmaj promast 73
CCn1cc(C(=O)Nc2cccc(C)c2)c(=O)c2ccc(C)nc21	none
CCn1c(C)c(C(C)=O)cc(C#N)c1=O	none
O=C(CSc1nnc(Cc2cccs2)n1C1CCCCC1)N1CCCc2ccccc21	Lmaj promast 95
CCCCN(Cc1ccccc1)C(=O)C1CCN(S(=O)(=O)c2c(C)noc2C)CC1	none
COc1cccc(NC(=O)N(C2CCCCC2)C(C)c2cccs2)c1 (stereo not drawn)	none
COC(=O)C1C(c2ccccc2)C(C(=O)OCc2ccco2)C1c1ccccc1 (stereo not drawn)	WT yeast gro inh 76
CCN(CC)CCN(Cc1cc2ccc(C)c(C)c2[nH]c1=O)C(=S)NCc1ccco1	none
O=C(COc1ccc(Br)cc1Cl)NC(=O)NCc1ccccc1	Lmaj promast 54
CCCOc1ccccc1NC(=O)/C=C/C(N)=O	Lmaj promast 101
COc1ccc(S(=O)(=O)N2CC3CCCN3c3cc(C(F)(F)F)ccc32)cc1 (stereo not drawn)	WT yeast gro inh 75
